The list is not random: actives were taken first. Their share in the collection is about 2.3%.
TRPC4 potent: allosterically enhances the mouse TRPC4 cation channel; AID 2227; Q9QUQ5; B-score at 10 µM; actives 0.42% (n = 310,000); HEK293 TRPC4beta/mu-opioid, DAMGO EC20, Fluo-4 Ca2+ flux; active compounds read high;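 active means B-score of calcium response area above 5 SD of library B-scores, with initial fluorescence ratio within 5 SD of library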
Target sequence (Q9QUQ5 whole entry, looked up): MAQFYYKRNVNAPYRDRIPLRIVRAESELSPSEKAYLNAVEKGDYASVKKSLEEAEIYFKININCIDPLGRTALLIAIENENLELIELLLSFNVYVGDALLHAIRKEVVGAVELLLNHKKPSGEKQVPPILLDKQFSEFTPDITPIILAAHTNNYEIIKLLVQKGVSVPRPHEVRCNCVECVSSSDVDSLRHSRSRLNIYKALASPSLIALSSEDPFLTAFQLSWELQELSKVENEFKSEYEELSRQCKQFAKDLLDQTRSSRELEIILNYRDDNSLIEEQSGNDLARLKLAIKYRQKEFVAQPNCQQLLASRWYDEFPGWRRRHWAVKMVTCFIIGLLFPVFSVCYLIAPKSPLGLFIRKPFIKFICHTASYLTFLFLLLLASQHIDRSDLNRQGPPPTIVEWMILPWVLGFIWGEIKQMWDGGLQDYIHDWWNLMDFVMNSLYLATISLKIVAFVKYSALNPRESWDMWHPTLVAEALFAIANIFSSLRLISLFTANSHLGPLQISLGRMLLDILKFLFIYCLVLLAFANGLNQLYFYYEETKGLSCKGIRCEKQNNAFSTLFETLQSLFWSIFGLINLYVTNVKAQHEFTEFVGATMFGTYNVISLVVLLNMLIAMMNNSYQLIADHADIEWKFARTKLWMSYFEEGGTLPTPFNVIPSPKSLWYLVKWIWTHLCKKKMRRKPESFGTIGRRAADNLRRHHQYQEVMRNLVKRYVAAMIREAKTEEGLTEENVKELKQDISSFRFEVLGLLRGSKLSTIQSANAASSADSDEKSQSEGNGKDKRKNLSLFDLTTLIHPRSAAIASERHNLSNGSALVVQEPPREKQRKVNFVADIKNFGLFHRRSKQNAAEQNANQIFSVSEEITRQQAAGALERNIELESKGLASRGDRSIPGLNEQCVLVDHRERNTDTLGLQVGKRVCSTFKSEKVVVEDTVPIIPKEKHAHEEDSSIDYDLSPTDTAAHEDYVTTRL
TRPC6 activator: mouse TRPC6 channel activation. Q61143. HEK293-TRPC6 membrane potential dye fluorescence; active compounds read high. B-score at 10 µM. actives 0.13% (n = 310,000);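 active means B-score of the integrated fluorescence ratio above library mean plus 3 SD, and starting fluorescence ratio within library mean plus 5 SD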;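 further: higher score means more depolarization so channel activation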
TRPC4 inh: blocks the mouse TRPC4 cation channel; Q9QUQ5; HEK293 TRPC4beta/mu-opioid, DAMGO-evoked Fluo4 calcium flux; active compounds read low; B-score at 10 µM; actives 0.39% (n = 300,000); AID 2247;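 active means B-score over 3 SD under the library average, no early fluorescence shift, positive overall ratio signal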
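material = TRPC4beta/mu-opioid receptor HEK293 cell line | probe or stimulus = sequential submaximal and maximal DAMGO stimulation | compound dosing = one concentration per compound | measured by = Fluo4 Ca2+ flux fluorescence | evaluation = integrated fluorescence ratio relative to baseline, converted to per-well B score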
TRPC4 act: activators of mouse TRPC4 channel. HEK293 TRPC4beta/mu-opioid, Fluo4 calcium fluorescence; active compounds read high. actives 0.49% (n = 310,000). Q9QUQ5. B-score at 10 µM;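 active means B-score above 5 SD of library B-scores, and initial fluorescence ratio not above library mean plus 5 SD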;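 further: positive B-score marks a calcium rise read as TRPC4 activation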
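System – HEK293 cells stably co-expressing mouse TRPC4beta and mu-opioid receptor · Signal – Fluo4 calcium-sensitive dye fluorescence, kinetic, 1 Hz baseline · Benchmarks – buffer (low) and maximal DAMGO (high) · Read-out – B score of integrated fluorescence ratio per well · Incubation – dye loading 45 min room temperature, 110 s kinetic read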
TRPC6 inhibitor: blocks the mouse TRPC6 cation channel | HEK293-TRPC6, membrane potential dye, ACh-evoked depolarization; active compounds read low | Q61143 | actives 1.1% (n = 310,000) | B-score at 10 µM;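 active means B-score under library mean minus 3 SD, initial fluorescence not abnormally high, positive integrated signal ratio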;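 further: B-score derived from integrated fluorescence ratio over the kinetic read; more negative B-score means stronger inhibition of depolarization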
Each line names hits and unclear results; the compound was inactive in the other large screens.

c1ccc(CN2CCN(c3nc(N4CCOCC4)c4ccccc4n3)CC2)cc1	TRPC6 inhibitor -5.48
CCCCN(CC)CCCNC(=S)Nc1ccc2nc(N3CCN(CC)CC3)cc(C)c2c1	TRPC4 act 71
CCc1nc(SCC(=O)NC2CCCC2)c2oc3ccccc3c2n1	none
Cc1c(NC(=O)c2ccc(-c3ccccc3)cc2)cccc1C(=O)O	none
CN(C)CCSc1nc(-c2ccccc2)nc2c1CCC2	none
CCOC(=O)C1CCN(C(=O)c2ccccc2Oc2ccccc2)CC1	none
COC(=O)c1ccccc1NC(=O)Cn1c(=O)n(CCC(=O)NC2CCN(Cc3ccccc3)CC2)c(=O)c2ccccc21	none
OCCC1CN(Cc2cccn2-c2cccnc2)CCN1Cc1ccccc1 (centres undefined)	none
Cc1cc(OCC(=O)NNC(=S)NC(=O)c2cccs2)ccc1Cl	TRPC4 potent 19
COc1ccc(-c2cc(C(=O)Nc3cc(Br)ccc3O)no2)cc1	none
COc1ccc2sc(N(CCCN(C)C)C(=O)c3ccc(S(=O)(=O)N4CCCc5ccccc54)cc3)nc2c1	TRPC4 potent 18
Cc1nc2sccn2c(=O)c1S(=O)(=O)NCC1CCN(Cc2ccccc2Cl)CC1	none
COc1ccc(CNC(=O)CN(Cc2ccc(F)cc2)C(=O)c2csnn2)cc1	none
CCCCCOc1ccc2oc(=O)c3c(c2c1)CCCN3C(=O)CN1CCCC(C(=O)OCC)C1 (centres undefined)	TRPC4 potent 33
CCCN(CCC)CCSc1nc(O)c(C(C)C)c(=O)[nH]1	TRPC4 potent 12
NS(=O)(=O)c1ccc(NCc2ccccc2OCc2ccc(F)cc2)cc1	none
CN(C)CCCN(C(=O)c1ccc(S(=O)(=O)N2CCCC2)cc1)c1nc2c(F)cc(F)cc2s1	TRPC4 inh -9
N=c1c2c3c(sc2ncn1N)CCC3	none
Cc1c(C(=O)N2CCCC2)oc2c1-c1nn(CC(=O)NCCCN3CCCCC3)cc1CC2	TRPC4 potent 11
Cc1ccc(C)c(S(=O)(=O)/N=C2\C=C(NS(=O)(=O)c3ccccc3)C(=O)c3ccccc32)c1	TRPC4 inh -7
CCOc1ccccc1N1CC(C(=O)Nc2cc(Cl)ccc2-n2cncn2)CC1=O (centres undefined)	none
CC(=O)Nc1ccc(N2CCOCC2)c(Cl)c1	none
Cc1ccc(-c2nc3cnccn3c2Nc2ccc3c(c2)OCO3)cc1	TRPC6 inhibitor -5.7
N#CCC(=O)N/N=C\c1cc(Br)ccc1OC/C=C/c1ccccc1	none
Brc1ccc(-c2nnc3ccc(Nc4ccccc4)nn23)cc1	none
O=C(NCC(=O)N1CCc2ccccc2C1)c1ccccc1Cl	none
Cc1cccc(NC(=O)Cn2nnc3ccccc32)c1	none
Cc1ccc2nc(N(CCCN(C)C)C(=O)c3ccc(S(=O)(=O)N4CCc5ccccc5C4)cc3)sc2c1	TRPC4 act 129
Cc1[nH]nc(Nc2ccccc2)c1[N+](=O)[O-]	TRPC4 potent 19
Cc1nn(-c2ccccc2)c(Cl)c1CN(C(=O)CCl)c1ccc(Cl)cc1	TRPC4 inh -7
COc1cccc2sc(N(CCN(C)C)C(=O)c3ccc(S(=O)(=O)N4CCCC4)cc3)nc12	none
C=CCn1cnc2scc(-c3ccc(CC)cc3)c2c1=O	TRPC4 inh -6
CCn1cnc2cc(NCc3ccc(C)cc3)ccc21	none
COC(=O)CC(N)c1ccc(Br)cc1 (centres undefined)	none
Cc1ccc(C(=O)CSc2nnc(N)s2)c(C)c1	none
CN(C)CCNc1oc(COc2cccc(Cl)c2)nc1C#N	none
CCOc1ncccc1C(=O)NCc1ccccc1	none
CCOc1ccc2ncc(C(=O)c3ccc(OC)cc3)c(N3CCN(CC)CC3)c2c1	TRPC4 act 120
N#Cc1ccc(S(=O)(=O)NCC(=O)OCC(=O)N2CCCC2=O)cc1	none
CC(NC(=O)C1CC1)C(c1cccs1)N1CCN(c2ccccc2)CC1 (centres undefined)	TRPC4 act 44
Cc1ccc(C)c2[nH]c(=O)c(CN(CC3CCCO3)C(=S)NCc3ccco3)cc12 (centres undefined)	TRPC4 inh -6
